# Measured values published in ChEMBL document CHEMBL4266027, “Cyanobufalins: Cardioactive Toxins from Cyanobacterial Blooms” (J Nat Prod, 2018).
# How the values were obtained:
# SK-OV-3 = experiment: Cytotoxicity against human SKOV3 cells assessed as decrease in cell viability after 72 hrs by MTS assay; format: functional, cell-based; details: SK-OV-3, 72 h
# Method in brief: (§1)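 Cell proliferation assay using the MTS reagent. Compounds were tested as a dilution series, and EC50 values were derived from the concentration–response data.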
# HCT-116 = experiment: Cytotoxicity against human HCT116 cells assessed as decrease in cell viability after 72 hrs by MTS assay; format: functional, cell-based; details: HCT-116, 72 h; method in brief: as §1
# HepG2 = experiment: Cytotoxicity against human HepG2 cells assessed as decrease in cell viability after 72 hrs by MTS assay; format: functional, cell-based; details: HepG2, 72 h; method in brief: as §1
# MES-SA = experiment: Cytotoxicity against human MESSA cells assessed as decrease in cell viability after 72 hrs by MTS assay; format: functional, cell-based; method in brief: as §1
# MES-SA/Dx5 = experiment: Cytotoxicity against human MES-SA/Dx5 cells assessed as decrease in cell viability after 72 hrs by MTS assay; format: functional, cell-based; details: MES-SA/Dx5, 72 h; method in brief: as §1
# 786-0 = experiment: Cytotoxicity against human 786-O cells assessed as decrease in cell viability after 72 hrs by MTS assay; format: functional, cell-based; details: 786-0, 72 h; method in brief: as §1
# MCF7 = experiment: Cytotoxicity against human MCF7 cells assessed as decrease in cell viability after 72 hrs by MTS assay; format: functional, cell-based; details: MCF7, 72 h; method in brief: as §1
# BXPC-3 = experiment: Cytotoxicity against human BxPC3 cells assessed as decrease in cell viability after 72 hrs by MTS assay; format: functional, cell-based; details: BXPC-3, 72 h; method in brief: as §1
# U-87 MG = experiment: Cytotoxicity against human U87MG cells assessed as decrease in cell viability after 72 hrs by MTS assay; format: functional, cell-based, U-87MG ATCC; method in brief: as §1
# NCI-H1975 = experiment: Cytotoxicity against human NCI-H1975 cells assessed as decrease in cell viability after 72 hrs by MTS assay; format: functional, cell-based; details: NCI-H1975, 72 h; method in brief: as §1
# HUVEC = experiment: Cytotoxicity against human HUVEC cells assessed as decrease in cell viability after 72 hrs by MTS assay; format: cell-based; method in brief: as §1
# CCRF S-180 = experiment: Cytotoxicity against mouse S180 cells assessed as decrease in cell viability after 72 hrs by MTS assay; format: functional, cell-based; details: CCRF S-180, 72 h; method in brief: as §1
smiles,measurement,setting,value
CC1(C)[C@H]2OC(=O)O[C@H]2[C@@H](O)[C@]2(C=O)[C@H]3CC[C@]4(C)[C@@H](c5ccc(=O)oc5)[C@@H](Cl)C[C@]4(O)C3=CC[C@@H]12,EC50,SK-OV-3,530 nM
same,EC50,HCT-116,610 nM
same,EC50,HepG2,1300 nM
same,EC50,MES-SA,940 nM
same,EC50,MES-SA/Dx5,720 nM
same,EC50,786-0,350 nM
same,EC50,MCF7,960 nM
same,EC50,BXPC-3,1000 nM
same,EC50,U-87 MG,610 nM
same,EC50,NCI-H1975,590 nM
same,EC50,HUVEC,800 nM
same,EC50,CCRF S-180,> 20000 nM
